Source: PubChem BioAssay (Johns Hopkins Ion Channel Center)
In the library only some 3.5% were active in any assay of this set; here they are far more common.
MrgX1 ag: agonists of human MrgX1 receptor, primary screen, HEK293 cells, Fluo-4 calcium flux | Mas-related G-protein coupled receptor member X1 (Homo sapiens), Q96LB2 | Fluo-4 calcium fluorescence, agonist mode; hits give high values | B-score at 10 µM | hit rate 0.44% among 310,000;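 active means calcium response B-score plate-corrected fluorescence ratio at least 3 library SD, with starting fluorescence B-score inside 5 SD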
Target sequence (Q96LB2 whole entry, looked up): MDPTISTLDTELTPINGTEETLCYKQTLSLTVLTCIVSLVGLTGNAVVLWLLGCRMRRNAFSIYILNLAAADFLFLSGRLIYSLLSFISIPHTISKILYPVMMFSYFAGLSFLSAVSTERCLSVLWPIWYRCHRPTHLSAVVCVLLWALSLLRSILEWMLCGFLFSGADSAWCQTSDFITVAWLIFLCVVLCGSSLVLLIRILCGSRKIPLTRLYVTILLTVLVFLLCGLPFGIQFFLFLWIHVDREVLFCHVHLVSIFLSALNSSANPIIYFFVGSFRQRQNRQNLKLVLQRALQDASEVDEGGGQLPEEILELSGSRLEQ
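Material: MrgX1-expressing HEK293 cells; input: 15,000 cells per well; doses: test compound given as first of three sequential additions; schedule: overnight plating before 1 h dye loading; technique: Fluo-4 NW calcium-flux fluorescence, kinetic read; evaluation: baseline-normalised fluorescence change ratio, B-scored; control set: plate-wise positive and negative controls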
RGS4 pot: RGS4 potentiators or activators, primary screen, cell-based, HEK293 M3R inducible RGS4, calcium flux. hit rate 0.92% among 310,000. B-score at 10 µM. carbachol calcium flux Fluo4; hits give low values. AID 463111, 2010;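 active means B-score of the integrated calcium signal more than 4 SD below the library mean, with starting fluorescence not abnormally high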;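 further: negative B-score means reduced calcium response which marks RGS4 activation or potentiation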
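Material: Inducible-RGS4 HEK293 cells carrying M3 receptor; also added: carbachol at ECmax as muscarinic agonist stimulus; incubation: compound preincubation 20 min at room temperature before agonist; signal: Fluo4-AM (2 µM) calcium-flux fluorescence, kinetic read; measure: integrated calcium ratio converted to B score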
MrgX1 antagonist: antagonists of human MrgX1 receptor, primary screen, HEK293 cells, Fluo-4 calcium flux; B-score at 10 µM; hit rate 1.3% among 310,000; AID 588676, 2011; BAM8-22 antagonism; hits give low values; Mas-related G-protein coupled receptor member X1 (Homo sapiens), Q96LB2;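 active means calcium-response B-score plate-corrected more than 3 library SD below zero, starting fluorescence within 5 deviations, no agonist response on first addition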;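 further: peak minus trough fluorescence over baseline after final BAM8-22 challenge near maximal dose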
RGS4 inh: RGS4 inhibitors, primary screen, cell-based, HEK293 M3R inducible RGS4, calcium flux; Regulator of G-protein signaling 4 (Homo sapiens), P49798; B-score at 10 µM; Fluo-4 calcium flux; hits give high values; triggered by carbachol at its EC20; hit rate 0.45% among 310,000;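 active means B-score, a plate-corrected calcium signal, over three deviations above library mean, with baseline fluorescence within five deviations of library mean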;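 further: RGS4 expression induced by doxycycline in cells with stable M3 receptor; B-score is computed from the integrated fluorescence ratio over baseline after carbachol; higher B-score means a larger calcium signal and so more RGS4 inhibition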
MrgX1 allo act: positive allosteric modulators of MrgX1, primary screen, HEK293 cells, Fluo-4 calcium flux. B-score at 10 µM. FDSS; hits give high values. hit rate 0.63% among 310,000. AID 588675, 2011;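 active means plate-corrected calcium response at least 3 library SD above typical, normal starting fluorescence, not activating the receptor alone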;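 further: compound read alongside a low EC10 to EC30 dose of BAM8-22 agonist; peak minus trough fluorescence over baseline measured at the second addition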
* hit, by the source's call; i = inactive; nt = not tested or not shown.

SMILES | MrgX1 ag | RGS4 pot | MrgX1 antagonist | RGS4 inh | MrgX1 allo act
Cc1ccc(NP(=O)(Oc2ccccc2F)Oc2ccccc2F)cc1C | i | i | i | i | i
CCN(CC)P(c1n(C)cc[n+]1C)N(CC)CC | i | i | i | i | i
Cc1ccc(NC(=O)[C@@H](NC(=O)N2C[C@H]3C[C@@H](C2)c2cccc(=O)n2C3)C(C)C)cc1 | i | i | i | i | i
O=C(O)c1ccc(NC(=O)N2C[C@H]3C[C@@H](C2)c2cccc(=O)n2C3)cc1 | i | -10.1* | i | i | i
CN1C2CCC1CC(=NO)C2 | i | i | -5.28* | i | i
O=C1NC(=O)N(Cc2ccccc2)C(=O)/C1=C/c1cnc(-c2ccccc2)nc1 | i | i | i | i | i
CN1CCN(Cc2ccccc2Sc2ccccc2)CC1 | i | -8.16* | i | i | i
CCC(C)n1c(O)c(/C=N/N2CCOCC2)c(=O)[nH]c1=S (stereo not given) | i | i | i | i | i
CCOC(=O)c1cncn1[C@@H](C)c1ccccc1 | i | nt | i | nt | i
Cc1nc2ccccc2c(=O)n1/N=C/c1cc(Br)cc(Br)c1O | i | i | -8.59* | i | i
NC(N)=N/N=C/c1cn(-c2ccccc2)nc1-c1cccs1 | 43.7* | i | i | i | i
COc1ccc(N2C(=O)/C(=C/c3ccc(N(C)C)o3)C(=O)NC2=S)cc1 | i | i | i | i | i
C[N+]12CCC(CC1)C(=C(c1ccccc1)c1ccccc1)C2 | i | -8.85* | i | i | i
CCOC(=O)C1=C(N)OC2=C(C(=O)CCC2)C12C(=O)N(CC(N)=O)c1ccccc12 (stereo not given) | i | i | i | i | i
CC(C)OCCCNC(=O)c1c(N)n(CC2CCCO2)c2nc3ccccc3nc12 (stereo not given) | i | -7.21* | i | i | i
C=C(C)[C@@]12OC3(c4ccccc4)O[C@@H]1C1[C@@H]4O[C@]4(CO)[C@@H](O)[C@]4(O)C(=O)C(C)=C[C@H]4[C@@]1(O3)[C@H](C)[C@H]2OC(=O)/C=C/C=C/c1ccccc1 (stereo not given in full) | i | -8.62* | i | i | i
Cc1ccc(OCCOc2cccc(C=C3C(=O)NC(=O)NC3=O)c2)c(C)c1 | i | i | i | i | i
COC(=O)C1=C(c2cc3ccccc3o2)C[C@@H]2CC[C@H]1N2C(=O)NCc1ccc(C(F)(F)F)cc1 | i | i | i | i | 9.17*
Cn1cc(C(O)CN2CCCCC2)c2ccccc21 (stereo not given) | i | i | i | i | i
CC(C)=CCc1c(O)cc2c(c1O)C(=O)CC(c1ccc(O)cc1)O2 (stereo not given) | i | -7.18* | i | i | i
CCOP(=O)(Cc1cc(C(=O)CC)c(C)o1)OCC | i | i | i | i | i
CCN(CC)c1ccc(CNCCc2ccccc2F)cc1 | i | -6.97* | i | i | i
O=P(Nc1cccc(F)c1)(Oc1ccccc1F)Oc1ccccc1F | i | -8.24* | i | i | i
C=C(C=O)C[C@@H]1C[C@H](O)C2OC3C[C@]4(C)OC5/C=C\CC6OC7C(CC=CCC6OC5CCCC4OC3CC2O1)OC1CC2OC3CC(=O)OC3C[C@@H](C)C[C@@]2(C)OC1C[C@@H]7C (stereo not given in full) | nt | -9.74* | nt | i | nt
N#CC(C#N)=Cc1ccc(N2CCOCC2)cc1 | i | i | i | i | i
CCN(CC)c1ccc(/C=N/c2sc3c(c2C#N)C2CCN3CC2)c(O)c1 | i | nt | i | nt | 16.7*
O=C(Nc1ccccc1)OC1CN=C(N[N+](=O)[O-])NC1 (stereo not given) | i | i | -5.69* | i | i
